Measured values from ChEMBL document CHEMBL2040816, “Design, synthesis, and structure-activity relationship studies of novel millepachine derivatives as potent antiproliferative agents” (Eur J Med Chem, 2012).
Calls of active or inactive are those of the source. The rule behind the calls is not given here.

What was measured:
[1] = system: HepG2; assay: Antiproliferative activity against human HepG2 cells after 24 hrs by MTT assay; type: functional, cell-based; settings: HepG2, 24 h
In short: (§1)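 MTT assay. 1 × 10⁴ cells per well were plated and incubated 24 h before dye was added (20 µL of 5 mg/mL MTT in PBS per well), then incubated until a purple precipitate formed. Precipitate dissolved in 150 µL DMSO after medium removal, then absorbance read.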

[2] = system: K562; assay: Antiproliferative activity against human K562 cells after 24 hrs by MTT assay; type: functional, cell-based; settings: K562, 24 h; in short: as §1
[3] = system: SK-OV-3; assay: Antiproliferative activity against human SKOV3 cells after 24 hrs by MTT assay; type: functional, cell-based; settings: SK-OV-3, 24 h; in short: as §1
[4] = system: HCT-116; assay: Antiproliferative activity against human HCT116 cells after 24 hrs by MTT assay; type: functional, cell-based; settings: HCT-116, 24 h; in short: as §1
[5] = system: HT-29; assay: Antiproliferative activity against human HT-29 cells after 24 hrs by MTT assay; type: functional, cell-based; settings: HT-29, 24 h; in short: as §1
[6] = system: SW-620; assay: Antiproliferative activity against human SW620 cells after 24 hrs by MTT assay; type: functional, cell-based; settings: SW-620, 24 h; in short: as §1
[7] = system: HepG2; assay: Inhibition of alpha-tubulin in human HepG2 cells assessed as decrease in microtubule formation at 1 uM after 24 hrs by DAPI staining-based immunofluorescence analysis; type: cell-based
[8] = system: HepG2; assay: Inhibition of alpha-tubulin in human HepG2 cells assessed as decrease in spindle formation at 1 uM after 24 hrs by DAPI staining-based immunofluorescence analysis; type: cell-based
[9] = system: HepG2; assay: Cell cycle arrest in human HepG2 cells assessed as accumulation at G1 phase at 1.25 uM after 8 hrs by propidium iodide staining-based flow cytometric analysis (reference value: 49.86%); type: functional
[10] = system: HepG2; assay: Cell cycle arrest in human HepG2 cells assessed as accumulation at S phase at 1.25 uM after 8 hrs by propidium iodide staining-based flow cytometric analysis (reference value: 32.43%); type: functional
[11] = system: HepG2; assay: Cell cycle arrest in human HepG2 cells assessed as accumulation at G2/M phase at 1.25 uM after 8 hrs by propidium iodide staining-based flow cytometric analysis (reference value: 17.72%); type: functional
[12] = system: HepG2; assay: Cell cycle arrest in human HepG2 cells assessed as accumulation at G1 phase at 2.5 uM after 8 hrs by propidium iodide staining-based flow cytometric analysis (reference value: 49.86%); type: functional
[13] = system: HepG2; assay: Cell cycle arrest in human HepG2 cells assessed as accumulation at S phase at 2.5 uM after 8 hrs by propidium iodide staining-based flow cytometric analysis (reference value: 32.43%); type: functional
[14] = system: HepG2; assay: Cell cycle arrest in human HepG2 cells assessed as accumulation at G2/M phase at 2.5 uM after 8 hrs by propidium iodide staining-based flow cytometric analysis (reference value: 17.72%); type: functional
[15] = system: HepG2; assay: Cell cycle arrest in human HepG2 cells assessed as accumulation at G1 phase at 5 uM after 8 hrs by propidium iodide staining-based flow cytometric analysis (reference value: 49.86%); type: functional
[16] = system: A549; assay: Antitumor activity against human A549 cells xenografted in BALB/c mouse assessed as tumor growth inhibition at 20 mg/kg, iv administered at intervals of 2 days for 18 days relative to control; type: functional; settings: read-out: GI
In short: (§2)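 Nude mice received 1 × 10⁷ A549 cells in 0.1 mL DMEM subcutaneously in the right gluteal region. At 100 mm³ tumour volume, 24 mice were randomised into four groups (n = 6). Test groups got 20 mg/kg in 0.2 mL physiological saline by tail vein every 2 days for 18 days. Vehicle control got saline; cisplatin 5 mg/kg weekly served as positive control. Tumour growth and body weight tracked; two-sided Student's t test.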

[17] = system: Mus musculus; assay: Toxicity in BALB/c mouse bearing human A549 cells assessed as decrease in body weight at 20 mg/kg, iv administered at intervals of 2 days for 18 days; type: organism-based; set-up: dose 20 mg/kg, route intravenous; settings: in vivo; in short: as §2
[18] = system: HepG2; assay: Cell cycle arrest in human HepG2 cells assessed as accumulation at 5 uM after 8 hrs by propidium iodide staining-based flow cytometric analysis (reference value: 17.72%)
[19] = system: HepG2; assay: Cell cycle arrest in human HepG2 cells assessed as accumulation at G2/M phase at 5 uM after 8 hrs by propidium iodide staining-based flow cytometric analysis (reference value: […])

Row | SMILES | IC50 [1] [nM] | IC50 [2] [nM] | IC50 [3] [nM] | IC50 [4] [nM] | IC50 [5] [nM] | IC50 [6] [nM] | inhibition [7] | inhibition [8] | Activity [9] [%] | Activity [10] [%] | Activity [11] [%] | Activity [12] [%] | Activity [13] [%] | Activity [14] [%] | Activity [15] [%] | inhibition in vivo at 20 mg/kg [16] [%] | Activity [17] | Activity [18] [%] | Activity [19] [%]
1 | COc1ccc(/C=C/C(=O)c2ccc(OC)c3c2OC(C)(C)C=C3)cc1 [MILLEPACHINE] | 1510 | 4560 | 2360 | 4660 | 3290 | 760 | Active | Active | 10.34 | 20.35 | 69.31 | 2.64 | 17.71 | 79.65 | 0.66 | 69.4 | Non-toxic | 91.65 | 7.68
2 | CCN(CC)c1ccc(/C=C/C(=O)c2ccc(OC)c3c2OC(C)(C)C=C3)cc1 | 590 | 790 | 610 | 620 | 550 | 670 | Active | Active | 40.67 | 16.77 | 42.55 | 4.49 | 17.17 | 78.35 | 0 | 84.1 | Non-toxic | 9.99 | 90.01
